ChEMBL document CHEMBL3864121, “Development of ebsulfur analogues as potent antibacterials against methicillin-resistant Staphylococcus aureus” (Bioorg Med Chem, 2016)
Converted amounts (≈) assume the structure as drawn. The source made the active and inactive calls. The calls are words filed in the database; no cut-off is given here.

Columns and labels:
[1] = test system: Staphylococcus aureus; experiment: Antibacterial activity against methicillin-sensitive Staphylococcus aureus ATCC 6538 measured after overnight incubation by broth double-dilution method; assay type: functional
Outline: (§1)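 MIC by broth double-dilution in liquid Mueller-Hinton medium. Values are reported in µg/mL.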

[2] = test system: Staphylococcus aureus; experiment: Antibacterial activity against methicillin-resistant Staphylococcus aureus S22 measured after overnight incubation by broth double-dilution method; assay type: functional; outline: as §1
[3] = test system: Mycolicibacterium smegmatis; experiment: Antibacterial activity against Mycobacterium smegmatis MC2-155 measured after overnight incubation by broth double-dilution method; assay type: functional; conditions: str. MC2 155; outline: as §1
[4] = test system: Staphylococcus aureus; experiment: Antibacterial activity against methicillin-resistant Staphylococcus aureus C1 measured after overnight incubation by broth double-dilution method; assay type: functional; outline: as §1
[5] = test system: Staphylococcus aureus; experiment: Antibacterial activity against methicillin-resistant Staphylococcus aureus G12 measured after overnight incubation by broth double-dilution method; assay type: functional; outline: as §1
[6] = test system: Enterococcus; experiment: Antibacterial activity against Vancomycin-resistant Enterococcus measured after overnight incubation by broth double-dilution method; assay type: functional; outline: as §1
[7] = test system: Staphylococcus aureus; experiment: Antibacterial activity against methicillin-resistant Staphylococcus aureus USA600 measured after overnight incubation by broth double-dilution method; assay type: functional; outline: as §1
[8] = test system: Enterococcus faecalis; experiment: Antibacterial activity against Enterococcus faecalis ATCC 49533 measured after overnight incubation by broth double-dilution method; assay type: functional
Outline: (§2)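 MIC by broth double-dilution in Mueller-Hinton medium. Re-testing at the time-kill inoculum used 1×10^6 CFU/mL.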

[9] = test system: Enterococcus faecalis; experiment: Antibacterial activity against Enterococcus faecalis ATCC 29212 measured after overnight incubation by broth double-dilution method; assay type: functional; outline: as §2
[10] = test system: Staphylococcus aureus; experiment: Antibacterial activity against methicillin-resistant Staphylococcus aureus S14 measured after overnight incubation by broth double-dilution method; assay type: functional; outline: as §1
[11] = test system: Staphylococcus aureus; experiment: Antibacterial activity against methicillin-sensitive Staphylococcus aureus ATCC 29213 measured after overnight incubation by broth double-dilution method; assay type: functional; outline: as §1
[12] = test system: Staphylococcus epidermidis; experiment: Antibacterial activity against Staphylococcus epidermidis ATCC 35984 measured after overnight incubation by broth double-dilution method; assay type: functional; conditions: RP62A; outline: as §2
[13] = test system: Staphylococcus aureus; experiment: Antibacterial activity against methicillin-resistant Staphylococcus aureus G1 measured after overnight incubation by broth double-dilution method; assay type: functional; outline: as §1
[14] = test system: Staphylococcus aureus; experiment: Antibacterial activity against methicillin-resistant Staphylococcus aureus C14 measured after overnight incubation by broth double-dilution method; assay type: functional; outline: as §1
[15] = test system: Staphylococcus aureus; experiment: Antibacterial activity against methicillin-resistant Staphylococcus aureus 1 measured after overnight incubation by broth double-dilution method; assay type: functional; outline: as §1
[16] = Cytotoxicity against HEK293 cells assessed as cell death at […] measured after 24 hrs by resazurin dye-based fluorescence analysis relative to untreated control; assay type: toxicity; conditions: human, hek293, 24 h
[17] = test system: Enterococcus faecium; experiment: Antibacterial activity against Enterococcus faecium BM4105-RF measured after overnight incubation by broth double-dilution method; assay type: functional; outline: as §1
[18] = test system: Staphylococcus aureus; experiment: Antibacterial activity against methicillin-resistant Staphylococcus aureus 2 measured after overnight incubation by broth double-dilution method; assay type: functional; outline: as §1
[19] = test system: Staphylococcus aureus; experiment: Antibacterial activity against methicillin-resistant Staphylococcus aureus NRS4 measured after overnight incubation by broth double-dilution method; assay type: functional; outline: as §1
[20] = test system: Staphylococcus aureus; experiment: Antibacterial activity against methicillin-resistant Staphylococcus aureus BRS3 measured after overnight incubation by broth double-dilution method; assay type: functional; outline: as §1
[21] = test system: Staphylococcus aureus; experiment: Antibacterial activity against methicillin-resistant Staphylococcus aureus USA100 measured after overnight incubation by broth double-dilution method; assay type: functional; outline: as §1
[22] = test system: Staphylococcus aureus; experiment: Antibacterial activity against methicillin-resistant Staphylococcus aureus C19 measured after overnight incubation by broth double-dilution method; assay type: functional; outline: as §1
[23] = test system: Staphylococcus aureus; experiment: Antibacterial activity against methicillin-resistant Staphylococcus aureus ATCC 33591 measured after overnight incubation by broth double-dilution method; assay type: functional; outline: as §1
[24] = test system: Staphylococcus aureus; experiment: Antibacterial activity against methicillin-resistant Staphylococcus aureus USA300 measured after overnight incubation by broth double-dilution method; assay type: functional; outline: as §1
[25] = test system: Staphylococcus aureus; experiment: Antibacterial activity against methicillin-resistant Staphylococcus aureus G14 measured after overnight incubation by broth double-dilution method; assay type: functional; outline: as §1
[26] = test system: Listeria monocytogenes; experiment: Antibacterial activity against Listeria monocytogenes ATCC 19115 measured after overnight incubation by broth double-dilution method; assay type: functional; outline: as §2
[27] = test system: Staphylococcus aureus; experiment: Antibacterial activity against methicillin-resistant Staphylococcus aureus S17 measured after overnight incubation by broth double-dilution method; assay type: functional; outline: as §1
[28] = test system: Staphylococcus aureus; experiment: Antibacterial activity against methicillin-sensitive Staphylococcus aureus ATCC 25923 measured after overnight incubation by broth double-dilution method; assay type: functional; outline: as §1
[29] = test system: Staphylococcus aureus; experiment: Antibacterial activity against methicillin-resistant Staphylococcus aureus NRS51 measured after overnight incubation by broth double-dilution method; assay type: functional; outline: as §1
[30] = test system: Staphylococcus aureus; experiment: Antibacterial activity against methicillin-resistant Staphylococcus aureus C7 measured after overnight incubation by broth double-dilution method; assay type: functional; outline: as §1
[31] = test system: Staphylococcus aureus; experiment: Antibacterial activity against methicillin-resistant Staphylococcus aureus USA200 measured after overnight incubation by broth double-dilution method; assay type: functional; outline: as §1
[32] = test system: Staphylococcus aureus; experiment: Antibacterial activity against methicillin-resistant Staphylococcus aureus C16 measured after overnight incubation by broth double-dilution method; assay type: functional; outline: as §1
[33] = test system: Staphylococcus aureus; experiment: Antibacterial activity against methicillin-resistant Staphylococcus aureus S24 measured after overnight incubation by broth double-dilution method; assay type: functional; outline: as §1
[34] = test system: Staphylococcus aureus; experiment: Antibacterial activity against methicillin-resistant Staphylococcus aureus NRS77 measured after overnight incubation by broth double-dilution method; assay type: functional; outline: as §1
[35] = test system: Staphylococcus aureus; experiment: Antibacterial activity against methicillin-resistant Staphylococcus aureus G6 measured after overnight incubation by broth double-dilution method; assay type: functional; outline: as §1
[36] = test system: Staphylococcus aureus; experiment: Antibacterial activity against methicillin-resistant Staphylococcus aureus C2 measured after overnight incubation by broth double-dilution method; assay type: functional; outline: as §1
[37] = test system: Staphylococcus aureus; experiment: Antibacterial activity against methicillin-resistant Staphylococcus aureus S22 using 1 10^6CFU/ml measured after overnight incubation by broth double-dilution method; assay type: functional

| SMILES | MIC [1] [µg/mL] | MIC [2] [µg/mL] | MIC [3] [µg/mL] | MIC [4] [µg/mL] | MIC [5] [µg/mL] | MIC [6] [µg/mL] | MIC [7] [µg/mL] | MIC [8] [µg/mL] | MIC [9] [µg/mL] | MIC [10] [µg/mL] | MIC [11] [µg/mL] | MIC [12] [µg/mL] | MIC [13] [µg/mL] | MIC [14] [µg/mL] | MIC [15] [µg/mL] | MIC [17] [µg/mL] | MIC [18] [µg/mL] | MIC [19] [µg/mL] | MIC [20] [µg/mL] | MIC [21] [µg/mL] | other results |
| --- | --- | --- | --- | --- | --- | --- | --- | --- | --- | --- | --- | --- | --- | --- | --- | --- | --- | --- | --- | --- | --- |
| O=c1c2ccccc2sn1C1CCCC1 | 7.8 (≈ 35.6 µM) | 7.8 (≈ 35.6 µM) | 2 (≈ 9.12 µM) | 3.9 (≈ 17.8 µM) | 3.9 (≈ 17.8 µM) | 2 (≈ 9.12 µM) | 7.8 (≈ 35.6 µM) | > 125 | > 125 | 0.5 (≈ 2.28 µM) | 2 (≈ 9.12 µM) | 2 (≈ 9.12 µM) | 2 (≈ 9.12 µM) | 3.9 (≈ 17.8 µM) | 2 (≈ 9.12 µM) | > 125 |  |  |  |  | Activity [16]: > 20% |
| O=c1c2ccccc2sn1CCc1ccccc1 | 3.9 (≈ 15.3 µM) | 3.9 (≈ 15.3 µM) | 2 (≈ 7.83 µM) | 2 (≈ 7.83 µM) | 1 (≈ 3.92 µM) | 1 (≈ 3.92 µM) | 3.9 (≈ 15.3 µM) | > 125 | > 125 | 0.5 (≈ 1.96 µM) | 2 (≈ 7.83 µM) | 2 (≈ 7.83 µM) | 0.5 (≈ 1.96 µM) | 2 (≈ 7.83 µM) | 1 (≈ 3.92 µM) | > 125 | 1 (≈ 3.92 µM) | 2 (≈ 7.83 µM) | 2 (≈ 7.83 µM) | 3.9 (≈ 15.3 µM) | MIC [22]: 1 µg/mL (≈ 3.92 µM); MIC [23]: 1 µg/mL (≈ 3.92 µM); MIC [24]: 2 µg/mL (≈ 7.83 µM); MIC [25]: 1 µg/mL (≈ 3.92 µM); MIC [26]: 3.9 µg/mL (≈ 15.3 µM); MIC [27]: 1 µg/mL (≈ 3.92 µM); MIC [28]: 1 µg/mL (≈ 3.92 µM); MIC [29]: 2 µg/mL (≈ 7.83 µM); MIC [30]: 2 µg/mL (≈ 7.83 µM); MIC [31]: 2 µg/mL (≈ 7.83 µM); MIC [32]: 3.9 µg/mL (≈ 15.3 µM); MIC [33]: 2 µg/mL (≈ 7.83 µM); MIC [34]: 2 µg/mL (≈ 7.83 µM); Activity [16]: > 20%; MIC [35]: 1 µg/mL (≈ 3.92 µM); MIC [36]: 2 µg/mL (≈ 7.83 µM) |
| O=c1c2ccccc2sn1-c1cccc(Br)c1 | 7.8 (≈ 25.5 µM) | > 125 | 3.9 (≈ 12.7 µM) | 3.9 (≈ 12.7 µM) | 7.8 (≈ 25.5 µM) | 7.8 (≈ 25.5 µM) | 7.8 (≈ 25.5 µM) | > 125 | 15.6 (≈ 50.9 µM) | 0.5 (≈ 1.63 µM) | 3.9 (≈ 12.7 µM) | 3.9 (≈ 12.7 µM) | 3.9 (≈ 12.7 µM) | 7.8 (≈ 25.5 µM) | 7.8 (≈ 25.5 µM) | 15.6 (≈ 50.9 µM) | 3.9 (≈ 12.7 µM) | 7.8 (≈ 25.5 µM) | 7.8 (≈ 25.5 µM) | 3.9 (≈ 12.7 µM) | MIC [22]: 3.9 µg/mL (≈ 12.7 µM); MIC [23]: 2 µg/mL (≈ 6.53 µM); Activity [37]: Active; MIC [24]: 3.9 µg/mL (≈ 12.7 µM); MIC [25]: 7.8 µg/mL (≈ 25.5 µM); MIC [26]: 3.9 µg/mL (≈ 12.7 µM); MIC [27]: 3.9 µg/mL (≈ 12.7 µM); MIC [28]: 7.8 µg/mL (≈ 25.5 µM); MIC [29]: 3.9 µg/mL (≈ 12.7 µM); MIC [30]: 3.9 µg/mL (≈ 12.7 µM); MIC [31]: 7.8 µg/mL (≈ 25.5 µM); MIC [32]: 3.9 µg/mL (≈ 12.7 µM); MIC [33]: 3.9 µg/mL (≈ 12.7 µM); MIC [34]: 3.9 µg/mL (≈ 12.7 µM); MIC [35]: 3.9 µg/mL (≈ 12.7 µM); MIC [36]: 3.9 µg/mL (≈ 12.7 µM) |
| CCCCCn1sc2ccccc2c1=O | 7.8 (≈ 35.2 µM) | 3.9 (≈ 17.6 µM) | 2 (≈ 9.04 µM) | 2 (≈ 9.04 µM) | 2 (≈ 9.04 µM) | 1 (≈ 4.52 µM) | 3.9 (≈ 17.6 µM) | > 125 | 7.8 (≈ 35.2 µM) | ≤ 0.25 | 3.9 (≈ 17.6 µM) | 3.9 (≈ 17.6 µM) | 0.5 (≈ 2.26 µM) | 3.9 (≈ 17.6 µM) | 0.5 (≈ 2.26 µM) | 15.6 (≈ 70.5 µM) | 2 (≈ 9.04 µM) | 2 (≈ 9.04 µM) | 3.9 (≈ 17.6 µM) | 3.9 (≈ 17.6 µM) | MIC [22]: 1 µg/mL (≈ 4.52 µM); MIC [23]: 1 µg/mL (≈ 4.52 µM); Activity [37]: Active; MIC [24]: 3.9 µg/mL (≈ 17.6 µM); MIC [25]: 2 µg/mL (≈ 9.04 µM); MIC [26]: 3.9 µg/mL (≈ 17.6 µM); MIC [27]: 2 µg/mL (≈ 9.04 µM); MIC [28]: 3.9 µg/mL (≈ 17.6 µM); MIC [29]: 3.9 µg/mL (≈ 17.6 µM); MIC [30]: 2 µg/mL (≈ 9.04 µM); MIC [31]: 3.9 µg/mL (≈ 17.6 µM); MIC [32]: 7.8 µg/mL (≈ 35.2 µM); MIC [33]: 3.9 µg/mL (≈ 17.6 µM); MIC [34]: 2 µg/mL (≈ 9.04 µM); MIC [35]: 2 µg/mL (≈ 9.04 µM); MIC [36]: 2 µg/mL (≈ 9.04 µM) |
